Drawing on ChEMBL document CHEMBL3085721, “Nonhydrolyzable ATP analogues as selective inhibitors of human NPP1: a combined computational/experimental study” (J Med Chem, 2013), this text covers inhibition and Ki for five compounds.

In test [1] the target is T1, Ectonucleotide pyrophosphatase/phosphodiesterase family member 1 (Homo sapiens) (UniProt P22413).
T1 sequence (whole entry): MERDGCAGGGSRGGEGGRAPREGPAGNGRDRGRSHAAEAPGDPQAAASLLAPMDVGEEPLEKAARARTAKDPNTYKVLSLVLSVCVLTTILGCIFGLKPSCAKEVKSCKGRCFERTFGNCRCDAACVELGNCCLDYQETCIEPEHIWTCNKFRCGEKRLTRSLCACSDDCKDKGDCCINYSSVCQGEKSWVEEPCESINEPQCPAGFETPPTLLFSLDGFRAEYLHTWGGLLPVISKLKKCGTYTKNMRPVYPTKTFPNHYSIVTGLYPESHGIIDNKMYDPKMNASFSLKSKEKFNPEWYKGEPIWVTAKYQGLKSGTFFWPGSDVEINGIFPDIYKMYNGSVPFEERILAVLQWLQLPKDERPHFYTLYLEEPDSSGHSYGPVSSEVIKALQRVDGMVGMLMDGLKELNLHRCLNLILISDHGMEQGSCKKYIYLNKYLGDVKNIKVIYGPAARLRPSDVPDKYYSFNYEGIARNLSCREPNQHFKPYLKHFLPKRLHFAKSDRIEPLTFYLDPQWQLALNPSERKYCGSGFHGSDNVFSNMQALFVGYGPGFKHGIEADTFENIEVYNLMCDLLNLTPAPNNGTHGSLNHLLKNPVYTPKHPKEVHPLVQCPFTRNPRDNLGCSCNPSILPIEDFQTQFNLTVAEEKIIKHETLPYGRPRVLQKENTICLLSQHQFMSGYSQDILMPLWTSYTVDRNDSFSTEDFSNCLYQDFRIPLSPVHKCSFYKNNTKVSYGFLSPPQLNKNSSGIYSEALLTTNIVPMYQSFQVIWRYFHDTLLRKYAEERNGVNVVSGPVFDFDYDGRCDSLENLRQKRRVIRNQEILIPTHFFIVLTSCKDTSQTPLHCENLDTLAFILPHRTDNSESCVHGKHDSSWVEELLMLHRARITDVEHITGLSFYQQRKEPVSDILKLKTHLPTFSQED
Description: Inhibition of human NPP1 expressed in COS7 cells assessed as production of p-nitrophenol using pnp-TMP as the substrate preincubated at 100 uM for 3 mins before substrate addition measured after 15 mins […]. Format: cell-based. The settings on record: COS-7. In a few lines: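 Crude extracts of COS-7 cells transiently transfected with human NPP1 or NPP3, preincubated 3 min at 37 °C in 1 mM CaCl2, 140 mM NaCl, 5 mM KCl, 50 mM Tris pH 8.5 with analogue at 100 μM. Reaction started with 100 μM pnp-TMP; p-nitrophenol at 410 nm after 15 min. Activity without analogue set as 100%. Mean ± SD of 3−6 experiments in triplicate.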

In test [2] the target is T2, Ectonucleoside triphosphate diphosphohydrolase 1 (Homo sapiens) (UniProt P49961).
T2 sequence (whole entry): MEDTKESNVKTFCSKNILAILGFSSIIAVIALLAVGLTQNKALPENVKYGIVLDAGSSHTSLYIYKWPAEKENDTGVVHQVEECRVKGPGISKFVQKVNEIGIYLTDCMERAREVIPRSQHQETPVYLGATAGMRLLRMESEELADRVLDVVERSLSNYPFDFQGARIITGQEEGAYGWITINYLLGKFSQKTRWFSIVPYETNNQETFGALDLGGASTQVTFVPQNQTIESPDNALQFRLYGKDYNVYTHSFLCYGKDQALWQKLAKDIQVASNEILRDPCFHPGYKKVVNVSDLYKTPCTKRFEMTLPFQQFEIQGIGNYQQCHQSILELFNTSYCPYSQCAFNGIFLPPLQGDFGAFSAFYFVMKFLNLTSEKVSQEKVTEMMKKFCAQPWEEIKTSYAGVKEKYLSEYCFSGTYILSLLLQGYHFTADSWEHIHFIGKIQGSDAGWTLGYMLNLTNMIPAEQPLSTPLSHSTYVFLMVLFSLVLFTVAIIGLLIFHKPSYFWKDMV
Description: Inhibition of human NTPDase1 assessed as amount of inorganic phosphate released using ATP as the substrate preincubated at 100 uM for 3 mins before substrate addition after 15 mins by malachite green reagent method. In a few lines: (§1)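 Crude extracts of COS-7 cells transiently transfected with human NTPDase1, -2, -3 or -8, preincubated 3 min at 37 °C in Tris-Ringer medium pH 7.4 with analogue (final 100 μM). Started with 100 μM ATP, stopped after 15 min with malachite green; released Pi read at 630 nm. ATP alone set as 100%. Mean ± SD of 3−6 experiments in triplicate.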

The target of test [3] is T3, Ectonucleoside triphosphate diphosphohydrolase 2 (Homo sapiens) (UniProt Q9Y5L3).
T3 sequence (whole entry): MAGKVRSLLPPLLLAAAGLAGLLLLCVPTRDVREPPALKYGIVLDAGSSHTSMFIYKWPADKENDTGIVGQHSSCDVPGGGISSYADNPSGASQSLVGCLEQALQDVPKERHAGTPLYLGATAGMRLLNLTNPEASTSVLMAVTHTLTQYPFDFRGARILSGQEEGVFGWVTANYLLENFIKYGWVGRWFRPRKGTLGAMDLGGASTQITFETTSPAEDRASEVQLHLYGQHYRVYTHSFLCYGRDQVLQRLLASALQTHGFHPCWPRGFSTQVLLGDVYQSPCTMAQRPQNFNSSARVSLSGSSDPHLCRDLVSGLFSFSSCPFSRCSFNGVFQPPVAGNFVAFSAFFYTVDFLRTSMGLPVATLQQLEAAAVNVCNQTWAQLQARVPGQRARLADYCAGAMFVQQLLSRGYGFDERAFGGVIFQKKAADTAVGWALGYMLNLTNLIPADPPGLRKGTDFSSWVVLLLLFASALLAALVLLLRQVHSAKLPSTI
Description: Inhibition of human NTPDase2 assessed as amount of inorganic phosphate released using ATP as the substrate preincubated at 100 uM for 3 mins before substrate addition after 15 mins by malachite green reagent method. The gist of the method:
as §1

For test [4], the target named is T4, Ectonucleotide pyrophosphatase/phosphodiesterase family member 1 (Homo sapiens, UniProt P22413).
T4 sequence (P22413 whole entry): T1 sequence (whole entry)
Description: Mixed type inhibition of human NPP1 expressed in COS7 cells assessed as production of p-nitrophenol using pnp-TMP as the substrate preincubated for 3 mins before substrate addition measured after 15 mins by Dixon/Cornish Bowden method. The settings on record: read-out: Ki(app). It counts as cell-based, COS-7. The gist of the method:
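Crude protein extract from COS-7 cells transiently transfected with human NPP1 (sonicated, debris cleared at 300g), preincubated 3 min at 37 °C with inhibitor (0, 25, 50, 100 μM) in 1 mM CaCl2, 140 mM NaCl, 5 mM KCl, 50 mM Tris pH 8.5. pnp-TMP (25, 50, 100 μM) added; p-nitrophenol read at 410 nm after 15 min. Ki,app and inhibition type from Dixon and Cornish-Bowden plots, three independent experiments.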

By inhibition is commonly meant how much of the control response was suppressed.

Regarding `B[P@](=O)(OC[C@H]1O[C@@H](n2cnc3c(N)ncnc32)[C@H](O)[C@@H]1O)OP(=O)(O)CP(=O)(O)O`, the inhibition in test [1] is 80%; in test [2] it was less than 18%; in test [3] it was less than 18%. In addition, the Ki in test [4] was 7 µM.
Regarding `CSc1nc(N)c2ncn([C@@H]3O[C@H](COP(=O)(O)C(F)(F)P(=O)(O)O)[C@@H](O)[C@H]3O)c2n1`, the inhibition is 90% in test [1], less than 18% in test [2] and less than 18% in test [3]. The Ki in test [4] is 26 µM.
Turning to `B[P@@](=O)(OC[C@H]1O[C@@H](n2cnc3c(N)ncnc32)[C@H](O)[C@@H]1O)OP(=O)(O)CP(=O)(O)O`, the figures for the inhibition in test [1], in test [2] and in test [3] were 90%, less than 18% and less than 18%, respectively. In addition, in test [4], the Ki stood at 0.5 µM.
For the compound `B[P@@](=O)(OC[C@H]1O[C@@H](n2cnc3c(N)nc(SC)nc32)[C@H](O)[C@@H]1O)OP(=O)(O)C(F)(F)P(=O)(O)O`, the inhibition in test [1] came out at 90%; in test [2], 50%; in test [3], 50%.
As for `B[P@](=O)(OC[C@H]1O[C@@H](n2cnc3c(N)nc(SC)nc32)[C@H](O)[C@@H]1O)OP(=O)(O)CP(=O)(O)O`, the inhibition in test [1] is 80%; in test [2], less than 18%; in test [3], less than 18%. In addition, in test [4], the Ki amounted to 56 µM.
